Laboratory results taken from ChEMBL document CHEMBL5046229 (Eur J Med Chem, 2022).
pIC50: −log10 of the molar value. Calls of active or inactive are those of the source. The rule behind the calls is not given here.

What was measured:
[1] = Drug metabolism in JAK2V6175 transgenic myelofibrosis C57BL/6 mouse bone marrow at 325 mg/kg, po assessed as metabolite formation measured after 4 hrs by LC-MS/MS analysis; type: ADME, organism-based; settings: in vivo
How it was run: (§1)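 Mice received a single oral dose of 325 mg/kg (n=4 per compound). Blood, spleen and bone marrow taken about 4 h later and homogenized. Extracts centrifuged at 10,000 × g and separated by reverse-phase C18 UPLC (0.1% formic acid water/acetonitrile gradient). Parent and metabolites quantified by MRM LC-MS/MS against internal-standard calibration (0.02–160 ng/mL, r² ≥ 0.99). Synthesized metabolite standards used for confirmation. Levels given as ng/g, mean ± SEM.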

Mus musculus [2] = test: Antitumor activity against JAK2V6175 transgenic myelofibrosis C57BL/6 mouse cancer model assessed as reduction in spleen weight at 325 mg/kg, po administered daily for 5 days; parameters: scale not given: the % may be the effect or the level left; settings: time 5 day
SET2 [3] = test: Inhibition of AKT phosphorylation in human SET2 cells assessed as change in phosphorylated Akt level at 10 uM for 30 minutes in absence of PDGF by western blot analysis relative to control; parameters: scale not given: the % may be the effect or the level left
[4] = molecular target: Dual specificity mitogen-activated protein kinase kinase 1 (Homo sapiens, UniProt Q02750); test: Inhibition of human MEK-1 by Lanthascreen TR-FRET assay
[5] = molecular target: T1, Phosphatidylinositol 4,5-bisphosphate 3-kinase catalytic subunit delta isoform (Homo sapiens, UniProt O00329); test: Inhibition of human PI3Kdelta by TR-FRET based Adapta assay
T1 sequence (O00329 whole entry): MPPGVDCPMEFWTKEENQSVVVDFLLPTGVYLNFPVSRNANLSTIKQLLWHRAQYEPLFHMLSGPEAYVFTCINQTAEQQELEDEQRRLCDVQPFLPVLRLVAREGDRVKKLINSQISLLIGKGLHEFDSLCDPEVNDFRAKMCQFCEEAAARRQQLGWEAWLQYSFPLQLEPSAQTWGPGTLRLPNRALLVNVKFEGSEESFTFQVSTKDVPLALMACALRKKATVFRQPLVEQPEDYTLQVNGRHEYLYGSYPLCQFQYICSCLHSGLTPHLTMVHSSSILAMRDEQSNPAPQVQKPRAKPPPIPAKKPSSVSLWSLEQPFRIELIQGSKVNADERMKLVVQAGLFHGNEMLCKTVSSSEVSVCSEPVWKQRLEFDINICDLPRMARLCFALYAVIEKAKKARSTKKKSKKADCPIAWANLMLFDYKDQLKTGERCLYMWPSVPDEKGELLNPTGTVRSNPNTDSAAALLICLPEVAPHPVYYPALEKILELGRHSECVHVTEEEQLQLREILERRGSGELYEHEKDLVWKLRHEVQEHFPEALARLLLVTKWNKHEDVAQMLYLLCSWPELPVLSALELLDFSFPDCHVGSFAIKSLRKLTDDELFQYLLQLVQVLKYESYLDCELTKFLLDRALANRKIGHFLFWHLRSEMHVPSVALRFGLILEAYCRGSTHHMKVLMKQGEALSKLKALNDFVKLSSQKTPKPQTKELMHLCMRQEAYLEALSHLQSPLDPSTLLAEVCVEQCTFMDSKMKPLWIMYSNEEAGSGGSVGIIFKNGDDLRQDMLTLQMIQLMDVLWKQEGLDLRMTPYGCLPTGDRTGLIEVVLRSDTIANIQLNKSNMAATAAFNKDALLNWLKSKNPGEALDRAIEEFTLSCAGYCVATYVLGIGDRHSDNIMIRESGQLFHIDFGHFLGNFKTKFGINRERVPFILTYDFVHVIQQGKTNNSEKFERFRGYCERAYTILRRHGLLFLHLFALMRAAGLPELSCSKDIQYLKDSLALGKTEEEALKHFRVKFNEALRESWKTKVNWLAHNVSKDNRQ

A-375 [6] = test: Inhibition of ERK phosphorylation in human A-375 cells assessed as change in phosphorylated ERK level at 10 uM for 30 minutes in presence of PDGF by western blot analysis relative to control; type: cell-based; parameters: scale not given: the % may be the effect or the level left
How it was run: (§2)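 A375 and D54 cells grown in DMEM with 10% FBS; SET-2 in RPMI with 20% FBS. Cells treated 30 min at 10 μM; A375 and D54 also received PDGF 50 ng/ml, which was omitted for SET-2. Cells lysed in RIPA with protease and phosphatase inhibitors, then SDS-PAGE/western blot for pAKT S473, pERK1/2 T202/Y204, total AKT and total ERK. Densitometry of phospho signal normalized to total protein, expressed as % of control. 3 independent experiments, mean ± SEM.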

Spleen [7] = test: Effect in JAK2V6175 transgenic myelofibrosis C57BL/6 mouse spleen assessed as reduction in ERK1/2 phosphorylation at 325 mg/kg, po administered daily for 5 days by flow cytometry analysis; settings: time 5.0 day
[8] = Drug metabolism in JAK2V6175 transgenic myelofibrosis C57BL/6 mouse blood at 325 mg/kg, po assessed as metabolite formation measured after 4 hrs by LC-MS/MS analysis; type: ADME, organism-based; settings: in vivo; how it was run: as §1
[9] = molecular target: Phosphatidylinositol 4,5-bisphosphate 3-kinase catalytic subunit gamma isoform (Homo sapiens, UniProt P48736); test: Inhibition of human PI3Kgamma by TR-FRET based Adapta assay
[10] = Drug concentration in JAK2V6175 transgenic myelofibrosis C57BL/6 mouse bone marrow at 325 mg/kg, po measured after 4 hrs by LC-MS/MS analysis; type: ADME, organism-based; settings: read-out: Ct; how it was run: as §1
Spleen [11] = test: Effect of MAPK signalling pathway in JAK2V6175F transgenic myelofibrosis C57BL/6 mouse spleen assessed as reduction in ERK1/2 phosphorylation at 325 mg/kg, po daily for 5 days by flow cytometry analysis; type: functional, organism-based; settings: time 5.0 day
How it was run: (§3)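 JAK2V617F bone-marrow-transplant MF mice were dosed 325 mg/kg orally daily for 5 days, then sacrificed. Isolated cells stained intracellularly with APC-conjugated anti-pAKT (S473) or anti-pERK1/2 (T202/Y204). Mean fluorescence intensity measured by flow cytometry. Vehicle n=6, treated n=4; mean ± s.e.m., Welch's t-test.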

D54 cell line [12] = test: Inhibition of AKT phosphorylation in human D-54 cells assessed as change in phosphorylated Akt level at 10 uM for 30 minutes in presence of PDGF by western blot analysis relative to control; type: cell-based; parameters: scale not given: the % may be the effect or the level left; how it was run: as §2
SET2 [13] = test: Inhibition of ERK phosphorylation in human SET2 cells assessed as change in phosphorylated ERK level at 10 uM for 30 minutes in absence of PDGF by western blot analysis relative to control; parameters: scale not given: the % may be the effect or the level left
A-375 [14] = test: Inhibition of AKT phosphorylation in human A-375 cells assessed as change in phosphorylated Akt level at 10 uM for 30 minutes in presence of PDGF by western blot analysis relative to control; type: cell-based; parameters: scale not given: the % may be the effect or the level left; how it was run: as §2
[15] = molecular target: Phosphatidylinositol 4,5-bisphosphate 3-kinase catalytic subunit alpha isoform (Homo sapiens, UniProt P42336); test: Inhibition of human PI3Kalpha by TR-FRET based Adapta assay
[16] = Drug metabolism in JAK2V6175 transgenic myelofibrosis C57BL/6 mouse spleen at 325 mg/kg, po assessed as metabolite formation measured after 4 hrs by LC-MS/MS analysis; type: ADME, organism-based; settings: in vivo; how it was run: as §1
Spleen [17] = test: Effect of PI3K signalling pathway in JAK2V6175 transgenic myelofibrosis C57BL/6 mouse spleen assessed as reduction in AKT phosphorylation at 325 mg/kg, po administered daily for 5 days by flow cytometry analysis; type: functional, organism-based; settings: time 5.0 day; how it was run: as §3
D54 cell line [18] = test: Inhibition of ERK phosphorylation in human D-54 cells assessed as change in phosphorylated ERK level at 10 uM for 30 minutes in presence of PDGF by western blot analysis relative to control; type: cell-based; parameters: scale not given: the % may be the effect or the level left; how it was run: as §2
D54 cell line [19] = test: Antiproliferative activity against human D54 cells assessed as reduction in cell viability measured after 72 hrs by CellTiter-Fluor cell viability assay; type: functional, cell-based; settings: D54, 72 h
How it was run: (§4)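 Cells grown in DMEM or RPMI 1640 with 10% FBS (20% for SET-2), 37 °C, 5% CO₂. About 500–1,000 cells/well seeded and incubated 24 h, then exposed to final concentrations of 0.1–20 μM for 72 h. Viability read by fluorescence (CellTiter-Fluor). IC₅₀ calculated from 3 independent experiments in duplicate wells, reported as mean ± SEM.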

[20] = Drug concentration in JAK2V6175 transgenic myelofibrosis C57BL/6 mouse blood at 325 mg/kg, po measured after 4 hrs by LC-MS/MS analysis; type: ADME, organism-based; settings: whole blood, read-out: Ct; how it was run: as §1
[21] = molecular target: Phosphatidylinositol 4,5-bisphosphate 3-kinase catalytic subunit beta isoform (Homo sapiens, UniProt P42338); test: Inhibition of human PI3Kbeta by TR-FRET based Adapta assay
Spleen [22] = test: Effect of MAPK signalling pathway in JAK2V6175 transgenic myelofibrosis C57BL/6 mouse spleen assessed as reduction in […] phosphorylation at 325 mg/kg, po administered daily for 5 days by flow cytometry analysis; type: functional, organism-based; settings: time 5.0 day; how it was run: as §3
[23] = Drug concentration in JAK2V6175 transgenic myelofibrosis C57BL/6 mouse spleen at 325 mg/kg, po measured after 4 hrs by LC-MS/MS analysis; type: ADME, organism-based; settings: read-out: Ct; how it was run: as §1
SET-2 = test: Antiproliferative activity against human SET-2 cells assessed as reduction in cell viability measured after 72 hrs by CellTiter-Fluor cell viability assay; type: functional, cell-based; settings: SET-2, 72 h; how it was run: as §4
Mus musculus [24] = test: Antitumor activity against JAK2V6175 transgenic myelofibrosis C57BL/6 mouse cancer model assessed as reduction in spleen volume at 325 mg/kg, po administered daily for 4 days by magnetic resonance imaging analysis; type: functional, organism-based; settings: time 4.0 day
How it was run: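 Lethally irradiated C57BL/6 female recipients received 5 million mixed bone marrow cells (Mx1-Cre; JAK2V617F donor with WT, 1:9) and polyI:C twice 2 weeks after transplant. 325 mg/kg by oral gavage daily. Spleen volume by anatomic MRI at 7T after 4 days. Vehicle n=5, treated n=4; mean ± s.d., Welch's t-test.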

A-375 [25] = test: Antiproliferative activity against human A-375 cells assessed as reduction in cell viability measured after 72 hrs by CellTiter-Fluor cell viability assay; type: functional, cell-based; settings: A-375, 72 h; how it was run: as §4

Chain of Dual specificity mitogen-activated protein kinase kinase 1 (Q02750 whole entry, canonical isoform): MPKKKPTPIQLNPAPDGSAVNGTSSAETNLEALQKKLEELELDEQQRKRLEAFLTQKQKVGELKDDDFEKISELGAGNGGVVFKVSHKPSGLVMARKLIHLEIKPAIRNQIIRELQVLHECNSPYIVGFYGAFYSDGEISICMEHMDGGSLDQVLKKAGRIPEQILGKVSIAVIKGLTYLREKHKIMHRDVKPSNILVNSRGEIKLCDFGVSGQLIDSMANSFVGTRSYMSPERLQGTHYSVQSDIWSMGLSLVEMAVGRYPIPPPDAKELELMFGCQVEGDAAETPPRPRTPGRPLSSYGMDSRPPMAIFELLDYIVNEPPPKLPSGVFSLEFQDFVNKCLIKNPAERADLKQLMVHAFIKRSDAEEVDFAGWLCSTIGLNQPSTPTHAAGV
Chain of Phosphatidylinositol 4,5-bisphosphate 3-kinase catalytic subunit beta isoform (P42338 whole entry, canonical isoform): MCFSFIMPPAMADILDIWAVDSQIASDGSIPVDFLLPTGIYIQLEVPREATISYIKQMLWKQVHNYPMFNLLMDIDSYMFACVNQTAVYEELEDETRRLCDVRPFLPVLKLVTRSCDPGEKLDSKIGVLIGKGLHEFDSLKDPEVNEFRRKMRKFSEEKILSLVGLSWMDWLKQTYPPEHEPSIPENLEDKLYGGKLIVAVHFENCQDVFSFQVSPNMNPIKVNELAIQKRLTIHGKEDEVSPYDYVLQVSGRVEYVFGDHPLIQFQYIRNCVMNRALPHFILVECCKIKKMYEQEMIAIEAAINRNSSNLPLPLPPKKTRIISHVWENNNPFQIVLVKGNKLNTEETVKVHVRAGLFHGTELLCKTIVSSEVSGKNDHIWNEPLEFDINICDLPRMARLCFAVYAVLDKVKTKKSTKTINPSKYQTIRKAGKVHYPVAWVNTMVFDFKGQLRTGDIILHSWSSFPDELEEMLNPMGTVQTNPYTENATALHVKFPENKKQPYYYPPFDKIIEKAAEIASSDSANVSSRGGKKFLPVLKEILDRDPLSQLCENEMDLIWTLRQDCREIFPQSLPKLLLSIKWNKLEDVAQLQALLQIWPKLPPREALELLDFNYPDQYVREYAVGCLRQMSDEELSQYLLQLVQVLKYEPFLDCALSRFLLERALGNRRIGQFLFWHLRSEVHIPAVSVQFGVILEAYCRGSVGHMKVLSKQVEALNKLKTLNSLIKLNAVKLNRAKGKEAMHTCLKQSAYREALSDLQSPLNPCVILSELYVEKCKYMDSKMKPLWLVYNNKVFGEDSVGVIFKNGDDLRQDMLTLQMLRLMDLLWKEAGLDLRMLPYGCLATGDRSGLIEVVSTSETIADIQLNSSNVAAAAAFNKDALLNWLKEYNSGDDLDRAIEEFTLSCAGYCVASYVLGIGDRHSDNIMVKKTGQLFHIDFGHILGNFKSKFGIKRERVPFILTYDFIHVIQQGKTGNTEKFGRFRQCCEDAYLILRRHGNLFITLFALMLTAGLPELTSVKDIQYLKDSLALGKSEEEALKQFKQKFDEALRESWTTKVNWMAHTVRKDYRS
Chain of Phosphatidylinositol 4,5-bisphosphate 3-kinase catalytic subunit gamma isoform (P48736 whole entry, canonical isoform): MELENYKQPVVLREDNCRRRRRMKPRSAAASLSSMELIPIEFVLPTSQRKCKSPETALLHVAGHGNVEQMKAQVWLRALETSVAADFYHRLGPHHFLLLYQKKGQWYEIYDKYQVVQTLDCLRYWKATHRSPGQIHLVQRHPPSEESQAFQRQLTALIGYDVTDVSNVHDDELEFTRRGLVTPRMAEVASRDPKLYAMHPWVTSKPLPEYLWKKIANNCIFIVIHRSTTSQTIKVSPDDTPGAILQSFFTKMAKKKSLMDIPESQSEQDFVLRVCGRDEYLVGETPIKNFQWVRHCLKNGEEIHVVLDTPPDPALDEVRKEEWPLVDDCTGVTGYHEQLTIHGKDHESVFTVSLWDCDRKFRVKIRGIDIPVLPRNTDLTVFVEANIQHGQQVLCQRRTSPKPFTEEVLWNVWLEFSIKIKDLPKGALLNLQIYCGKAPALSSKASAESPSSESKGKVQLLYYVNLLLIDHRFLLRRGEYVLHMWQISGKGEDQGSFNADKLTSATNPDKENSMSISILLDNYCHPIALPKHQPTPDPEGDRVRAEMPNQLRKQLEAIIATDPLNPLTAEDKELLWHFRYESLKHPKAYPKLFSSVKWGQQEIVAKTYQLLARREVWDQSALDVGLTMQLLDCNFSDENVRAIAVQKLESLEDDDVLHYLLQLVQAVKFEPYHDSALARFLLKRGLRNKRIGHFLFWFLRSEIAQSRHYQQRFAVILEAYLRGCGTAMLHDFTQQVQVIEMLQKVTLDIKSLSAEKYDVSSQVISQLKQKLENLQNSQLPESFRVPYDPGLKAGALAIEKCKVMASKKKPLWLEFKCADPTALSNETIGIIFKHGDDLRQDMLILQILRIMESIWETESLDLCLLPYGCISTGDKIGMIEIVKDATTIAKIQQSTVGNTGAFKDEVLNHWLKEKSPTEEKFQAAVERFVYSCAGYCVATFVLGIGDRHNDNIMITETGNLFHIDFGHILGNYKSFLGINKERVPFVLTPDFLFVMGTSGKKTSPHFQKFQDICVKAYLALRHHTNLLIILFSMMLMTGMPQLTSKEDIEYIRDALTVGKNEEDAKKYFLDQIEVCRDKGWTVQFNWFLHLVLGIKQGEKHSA
Chain of Phosphatidylinositol 4,5-bisphosphate 3-kinase catalytic subunit alpha isoform (P42336 whole entry, canonical isoform): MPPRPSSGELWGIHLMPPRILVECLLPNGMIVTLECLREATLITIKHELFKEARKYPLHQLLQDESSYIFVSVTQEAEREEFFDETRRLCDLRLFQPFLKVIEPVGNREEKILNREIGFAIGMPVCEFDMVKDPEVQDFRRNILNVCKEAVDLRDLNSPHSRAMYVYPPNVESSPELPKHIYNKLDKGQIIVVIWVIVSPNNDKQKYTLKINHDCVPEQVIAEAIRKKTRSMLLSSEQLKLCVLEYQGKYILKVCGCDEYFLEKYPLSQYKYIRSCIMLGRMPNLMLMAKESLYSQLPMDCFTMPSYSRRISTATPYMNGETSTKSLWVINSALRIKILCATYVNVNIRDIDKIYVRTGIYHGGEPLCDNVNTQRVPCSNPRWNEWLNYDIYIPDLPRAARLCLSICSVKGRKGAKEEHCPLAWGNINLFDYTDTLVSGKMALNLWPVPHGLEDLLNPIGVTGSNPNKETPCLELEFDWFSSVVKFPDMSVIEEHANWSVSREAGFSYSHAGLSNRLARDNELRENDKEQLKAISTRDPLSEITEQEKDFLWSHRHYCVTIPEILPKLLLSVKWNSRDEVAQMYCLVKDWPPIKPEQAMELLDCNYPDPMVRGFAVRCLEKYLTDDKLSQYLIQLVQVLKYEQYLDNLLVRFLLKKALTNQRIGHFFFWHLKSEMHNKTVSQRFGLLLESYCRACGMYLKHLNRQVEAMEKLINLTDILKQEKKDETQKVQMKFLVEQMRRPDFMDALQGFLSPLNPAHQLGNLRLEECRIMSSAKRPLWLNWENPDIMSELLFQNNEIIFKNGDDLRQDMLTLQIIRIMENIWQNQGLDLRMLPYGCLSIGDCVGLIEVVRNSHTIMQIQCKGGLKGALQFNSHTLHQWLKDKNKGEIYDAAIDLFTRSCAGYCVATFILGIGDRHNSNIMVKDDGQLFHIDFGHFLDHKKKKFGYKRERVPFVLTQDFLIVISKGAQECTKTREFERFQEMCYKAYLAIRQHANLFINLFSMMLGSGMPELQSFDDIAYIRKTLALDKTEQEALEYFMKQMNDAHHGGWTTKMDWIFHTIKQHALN

Row | SMILES | Drug metabolism [1] | Activity (Mus musculus [2]) | Activity (SET2 [3]) | Activity (A-375 [6]) | inhibition (Spleen [7]) | Drug metabolism [8] | concentration at 4 h [10] | inhibition (Spleen [11]) | Activity (D54 cell line [12]) | Activity (SET2 [13]) | Activity (A-375 [14]) | Drug metabolism [16] | inhibition (Spleen [17]) | Activity (D54 cell line [18]) | pIC50 (D54 cell line [19]) | concentration at 4 h [20] | inhibition (Spleen [22]) | concentration at 4 h [23] | pIC50 (SET-2) | Activity (Mus musculus [24]) | further results
1 | O=C(NOCCOCCOCCOCCNc1nc(N2CCOCC2)nc(-n2c(C(F)F)nc3ccccc32)n1)c1ccc(F)c(F)c1Nc1ccc(I)cc1F | Metabolite_Detected | 35% | 28.9% | 85.5% | Active | Metabolite_Detected | 2000 ng/g | Active | 22.5% | 76.8% | 23.7% | Metabolite_Detected | Active | 66.4% | 4.76 | 2000 ng/g | Active | 2000 ng/g | 4.97 | Active | pIC50 [4]: 6.91; pIC50 [5]: 6.63; pIC50 [9]: 5.56; pIC50 [15]: 6.89; pIC50 [21]: 5.81; pIC50 (A-375 [25]): 4.97
2 | O=C(NOCCOCCOCCOCCN(CCO)c1nc(N2CCOCC2)nc(-n2c(C(F)F)nc3ccccc32)n1)c1ccc(F)c(F)c1Nc1ccc(I)cc1F | Metabolite_Detected | 53% | 54.8% | 96% | Active | Metabolite_Detected | 2000 ng/g | Active | 65.3% | 90% | 70.8% | Metabolite_Detected | Active | 87.3% | 5.00 | 2000 ng/g | Active | 2000 ng/g | 5.15 | Active | pIC50 (A-375 [25]): 5.07
